PvdQ acylase – P. aeruginosa PvdQ acylase inhibition. purified PvdQ acylase, fluorescence plate reader. inhibition, % at 10 µM. actives 0.063% (n = 340,000); in the data active = inhibition above about 30%, passing the limit was not always enough;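 note: 0% = vehicle neutral wells and 100% = reference inhibitor wells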
HIV Env fusion – inhibitors of HIV Env-mediated cell fusion. HeLa-JRFL Env/CEM21 cell fusion, luciferase. inhibition, % at 12.3 µM. actives 1.1% (n = 360,000);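 active = mean replicate inhibition score of at least 50 and every replicate individually at or above 50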;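 note: 0% = plate neutral controls and 100% = maraviroc near 300 nM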
Ecoli rRNA inh – inhibits bacterial ribosomal RNA function over humanized ribosomes | actives 1.6% (n = 350,000) | E. coli WT GFP vs humanized-ribosome RFP mutants, fluorescence, 24 h; stronger effect = lower value; DMSO median 0, no signal -100 | GFP signal change (wild-type ribosome), % (concentration not given with the values);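 active = significant combined selectivity score with lowered wild-type GFP, culture density cut under 30%, mutant RFP and density less affected; inactive = any of these conditions unmet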
ERp5 block – blocks human ERp5 reductase activity on insulin. ERp5 insulin aggregation, absorbance 650 nm, 90 min. inhibition, % at 9.99 µM. actives 0.05% (n = 350,000). AID 651711;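 active = mean replicate inhibition above about 25%, with every replicate also reaching it, limit read from the data, passing the limit was not always enough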
PDI turbidity – inhibitors of human protein disulfide isomerase | inhibition, % at 10 µM | PDI insulin aggregation turbidity, A650, 90 min | actives 0.052% (n = 350,000) | AID 588391;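 active = mean inhibition across replicates of 30% or more, whatever share of single replicates reach that level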
Target sequence (P07237 whole entry, looked up): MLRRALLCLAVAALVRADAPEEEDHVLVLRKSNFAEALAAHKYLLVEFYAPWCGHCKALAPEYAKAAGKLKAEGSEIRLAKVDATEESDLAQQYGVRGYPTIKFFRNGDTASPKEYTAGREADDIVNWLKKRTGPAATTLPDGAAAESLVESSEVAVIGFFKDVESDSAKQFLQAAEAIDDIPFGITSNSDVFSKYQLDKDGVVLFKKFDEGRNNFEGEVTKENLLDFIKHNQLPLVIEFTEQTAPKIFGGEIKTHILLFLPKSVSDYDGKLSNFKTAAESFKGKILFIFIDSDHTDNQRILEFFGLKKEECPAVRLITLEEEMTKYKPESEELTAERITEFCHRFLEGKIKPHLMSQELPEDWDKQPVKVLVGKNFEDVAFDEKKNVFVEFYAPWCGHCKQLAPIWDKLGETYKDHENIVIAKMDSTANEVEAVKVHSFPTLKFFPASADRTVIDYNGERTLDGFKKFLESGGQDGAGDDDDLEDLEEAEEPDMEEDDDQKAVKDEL
FN deposition inh – fibronectin deposition inhibition | AH1F fibroblasts, Alexa488-fibronectin deposition fluorescence, overnight | inhibition, % at 12.6 µM | actives 0.086% (n = 350,000) | AID 743247;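 active = mean inhibition across replicates of 30% or more, regardless of how many single replicates reach that level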;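 note: positive control wells lacked labelled fibronectin entirely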
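Assay system: AH1F fibroblast monolayer, labelled fibronectin deposition. Amount: 10000 cells per well. Also added: labelled fibronectin 24 nM. Compound: single-point pinned compound. Incubation: cell attachment 1 h, compound and FN exposure overnight. Detection: fluorescence after three HBSS washes, excitation 485 nm, emission 525 nm. Read-out: inhibition of fibronectin deposition signal.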
* = called active by the depositor; . = no result given; + = active, no number; [ ] = remark or other dose. Shown are actives, neighbours in structure and some others; about 2.2% of the full set was active somewhere.

SMILES	PvdQ acylase	HIV Env fusion	Ecoli rRNA inh	ERp5 block	PDI turbidity	FN deposition inh
CCc1cc2c(NCc3ccco3)ncnc2s1	11	80*	.	.	3	-1
COc1ccc(S(=O)(=O)Cc2ccc(C(=O)N3CCN(c4cc(C)ccc4C)CC3)o2)cc1	-11	2	-2	-2	-6	10
c1ccc2oc(SCc3nc4ccccc4s3)nc2c1	-12	.	.	.	-5	.
C[C@H]1CCCCO[C@H](CN(C)C(=O)Nc2cccc3ccccc23)[C@@H](C)CN([C@@H](C)CO)C(=O)c2cc(NS(=O)(=O)c3ccc(F)cc3)ccc2O1	.	87*[16.7 µM]	0	1	.	-1
CC(C)C[C@H]1CNC(=O)C(=O)N1C[C@@H]1CCCN1C[C@H](CC(C)C)N1C[C@H](Cc2ccc(O)cc2)N(CCc2ccccc2)C(=O)C1=O	.	39	-10	2	.	+
O=C1N[C@@H](c2ccccc2)COCc2cnnn2CC[C@H]1Cc1ccc(C(F)(F)F)cc1	.	.	3	.	.	0
CC(C)[C@@H]1C(=O)N[C@@H](c2ccccc2)CC=CC[C@@H](C)Oc2ccccc2C(=O)N1C (mixture of isomers)	.	.	-4	.	.	4
O=C1NN(c2ccccc2)C(=O)C2C1C1C=CC2C12CC2 (configuration not stated)	53*	-10	.	.	-8	7
CCOc1ccc2c(c1)-c1c(ssc1=S)C(C)(C)N2C(=O)c1ccco1	-10	71*	.	.	-5	21
O=C(c1ccccc1)[C@@H]1[C@@H](C(=O)c2ccc(F)cc2)[C@@]2(C(=O)Nc3ccccc32)[C@H]2c3ccccc3C=CN12	1	71*	-11	1	-1	-1
Cc1c(C(=O)O)oc2ccc(S(=O)(=O)NC3CCCCCCC3)cc12	-4	.	-29*	-2	1	0
C[C@H](CO)N1C[C@H](C)[C@H](CN(C)S(=O)(=O)c2ccccc2)Oc2ccc(NC(=O)Nc3cccc4ccccc34)cc2CC1=O	.	85*[16.7 µM]	1	5	.	.
CN1CCN(C2Cc3ccccc3Sc3cc(C(F)(F)F)ccc32)CC1 (configuration not stated)	.	23	-51	-10	.	-8
CN1[C@@H]2c3ccc(-c4ccccc4)c(=O)n3C[C@H]1[C@H](CO)[C@H]2C(=O)NCC1CC1	.	.	-1	3	.	.
Cn1cnc(CCNC(=O)C[C@H]2CC[C@@H]3[C@H](COC[C@H](O)CN3C(=O)Nc3ccc(Cl)cc3)O2)c1	.	.	-21*	2	.	-7
C[C@H](CO)N1C[C@H](C)[C@@H](CN(C)C(=O)Cc2ccncc2)Oc2cc(C3=CCCCC3)ccc2S1(=O)=O	.	.	0	-1	.	7
Cn1nc(C2CC2)cc1NC(=O)C1(C)CCN1C(=O)c1ccccc1CCc1ccccc1 (configuration not stated)	.	64*	-21	-4	4	6
CCOC(=O)C1C(=O)OC(C)(C)C1C(CC)C(=O)c1c(C)cc(C)cc1C (configuration not stated)	.	76*	-18	1	0	-1
C=CCN=C1NC(c2ccc(Cl)cc2)C(C(=O)OC)=C(C)N1Cc1cccc(C(F)(F)F)c1 (configuration not stated)	.	60*	-41	-1	.	23
COc1ccc2c3c([nH]c2c1)[C@H](CO)NCC31CN(C(=O)Cc2cccnc2)C1	.	.	3	.	.	.
O=C(c1ccc2ccccc2c1)c1c[nH]cc1-c1ccccc1	-5	-77	.	.	4	9
Clc1ccc(/C=C\c2nccc3c2[nH]c2ccccc23)cc1	-39	-21	-25*	9	1	.
COc1ccc(OC)c(/C=C/C(=O)OCC(=O)N2C(C)CCCC2C)c1 (configuration not stated)	0	92*	-13	11	23	8
CN(C)CC(=O)N[C@@H]1CC[C@@H](CCNC(=O)Nc2ccc(C(F)(F)F)cc2)O[C@@H]1CO	.	0[16.7 µM]	-59	-2	.	.
CC(C)(C)NC(=O)NC(=O)C[n+]1ccc(Cc2ccc([N+](=O)[O-])cc2)cc1	-17	16	-14*	5	2	-6
SMILES	PvdQ acylase	HIV Env fusion	Ecoli rRNA inh	ERp5 block	PDI turbidity	FN deposition inh
C[C@H]1CCCCO[C@H](CN(C)C(=O)Nc2ccc(C(F)(F)F)cc2)[C@@H](C)CN([C@@H](C)CO)C(=O)c2cc(NS(=O)(=O)c3ccc(F)cc3)ccc2O1	.	78*[16.7 µM]	2	-1	.	-17
CCOC(=O)Cn1c(-c2ccc(OC)cc2)c(-c2ccc(OC)cc2)nnc1=O	-5	-9	-22*	-8	5	0
COc1cccc(-c2nnc3n2N=C(C(C)(C)C)CS3)c1	-9	112*	.	.	-3	13
CCCNC(=O)N[C@@H]1C=C[C@@H](CC(=O)NCCc2ccccc2)O[C@H]1CO	.	-29[16.7 µM]	-1	5	.	-10
COc1ccc(C(=O)Nc2ccc3ncccc3c2)cc1	-2	-24	-4	0	-12	-8
CC[C@@]1(C(=O)OC)N[C@H](CN(C)C(=O)COc2ccccc2)[C@@H]2C(=O)N(Cc3ccccc3)C(=O)[C@@H]21	15	69*	14	-1	4	5
CC(=O)c1c(C)nc(-c2ccc(Cl)cc2)nc1N	-14	-34	21	-4	6	.
Cc1ccc(S(=O)(=O)N[C@@H]2CC[C@H](CCNC(=O)C3CC3)O[C@H]2CO)cc1	.	-10[16.7 µM]	2	-5	.	-1
CC1Cc2ccccc2N1C(=O)CSc1nnc2n1C(C)(C)Cc1ccccc1-2 (configuration not stated)	-4	-42	.	.	-2	.
COc1ccc(NC(=O)N[C@H]2CC[C@@H](CCn3cc(-c4ccccn4)nn3)O[C@H]2CO)cc1	.	5[16.7 µM]	2	7	.	-9
COc1ccc(S(=O)(=O)Nc2ccc3c(c2)C(=O)N([C@@H](C)CO)C[C@H](C)[C@H](CN(C)C(=O)NC(C)C)OCCCC[C@H](C)O3)cc1	.	93*[16.7 µM]	-3	3	.	.
CCc1cc(C(=O)c2ccc(OC)cc2)c(NC(=O)COCC(=O)O)s1	17	11	-12	2	0	-3
Cc1c(NC(=O)CN2C(=O)c3ccc([N+](=O)[O-])cc3C2=O)c(=O)n(-c2ccccc2)n1C	-14	1	26	-5	1	.
COc1cccc(CNC23CC4CC(CC(C4)C2)C3)c1OCc1ccccc1	3	62*	-53	2	-12	0
CCC[C@@H](CN1CCC[C@H]1CN1C(N)=NC[C@H]1C(C)C)N1C[C@@H]([C@H](C)CC)N(CCCC2CCCC2)C1=N	-2	-22	.	13	13	-4
COc1ccccc1C(C[N+](=O)[O-])c1c(N)n(C)c(=O)n(C)c1=O (configuration not stated)	.	-16	-34*	3	6	3
C[C@@H](NC(=O)C[C@@H]1CC[C@@H](NC(=O)c2cccnc2)[C@@H](CO)O1)c1ccccc1	.	-5[16.7 µM]	3	-5	.	-1
